Each block holds one compound with its values, some of them ahead of it. The source made the active and inactive calls. No cut-off for these calls is given here.
What was measured:
[1] = biological target: T1, Proto-oncogene tyrosine-protein kinase ROS (Homo sapiens, UniProt P08922); details: HCC78, 2.5 uM
[2] = biological target: T1, Proto-oncogene tyrosine-protein kinase ROS; details: HCC78, 2.5 uM; remark: listed apart in the source
HCC78 [3] = experiment: Induction of apoptosis in human HCC78 cells assessed as viable cells level at 2.5 uM incubated fro 48 hrs by Annexin-V FITC and propidium iodide staining based flow cytometry (reference value: 80.8%); format: functional
HCC78 [4] = experiment: Induction of apoptosis in human HCC78 cells assessed as necrotic cells level at 2.5 uM incubated fro 48 hrs by Annexin-V FITC and propidium iodide staining based flow cytometry (reference value: 0.06%); format: functional
[5] = biological target: T1, Proto-oncogene tyrosine-protein kinase ROS; details: HCC78, 2.5 uM; remark: listed apart in the source
HCC78 [6] = experiment: Induction of apoptosis in human HCC78 cells assessed as late apoptotic cells level at 2.5 uM incubated fro 48 hrs by Annexin-V FITC and propidium iodide staining based flow cytometry (reference value: 13.8%); format: functional
[7] = biological target: T1, Proto-oncogene tyrosine-protein kinase ROS; details: HCC78, 2.5 uM; remark: listed apart in the source
HCC78 [8] = experiment: Induction of apoptosis in human HCC78 cells assessed as early apoptotic cells level at 2.5 uM incubated fro 48 hrs by Annexin-V FITC and propidium iodide staining based flow cytometry (reference value: 6.33%); format: functional
HCC78 [9] = experiment: Induction of apoptosis in human HCC78 cells assessed as early apoptotic cells level at 5 nM incubated fro 48 hrs by Annexin-V FITC and propidium iodide staining based flow cytometry (reference value: 6.33%); format: functional
HCC78 [10] = experiment: Induction of apoptosis in human HCC78 cells assessed as necrotic cells level at 20 nM incubated fro 48 hrs by Annexin-V FITC and propidium iodide staining based flow cytometry (reference value: 0.06%); format: functional
HCC78 [11] = experiment: Induction of apoptosis in human HCC78 cells assessed as viable cells level at 5 nM incubated fro 48 hrs by Annexin-V FITC and propidium iodide staining based flow cytometry (reference value: 80.8%); format: functional
HCC78 [12] = experiment: Induction of apoptosis in human HCC78 cells assessed as late apoptotic cells level at 10 nM incubated fro 48 hrs by Annexin-V FITC and propidium iodide staining based flow cytometry (reference value: 13.8%); format: functional
CCD 19Lu = experiment: Cytotoxicity in human CCD-19Lu cells assessed as reduction in cell viability incubated for 72 hrs by MTT assay; format: cell-based
HCC78 [13] = experiment: Induction of apoptosis in human HCC78 cells assessed as necrotic cells level at 10 nM incubated fro 48 hrs by Annexin-V FITC and propidium iodide staining based flow cytometry (reference value: 0.06%); format: functional
HCC78 [14] = experiment: Cytotoxicity in human HCC78 cells assessed as reduction in cell viability incubated for 72 hrs by MTT assay; format: functional, cell-based; details: HCC78, 72 h
Procedure, shortened: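 3000 cells per well, allowed to adhere overnight, then exposed to DMSO or a concentration series for 72 h. MTT (5 mg/ml stock) added for a further 4 h, and crystals dissolved in 10% SDS/0.1 mM HCl. A570 read. Viability expressed relative to untreated controls from at least 3 independent experiments. HCC78 cells were grown in RPMI-1640 with 10% FBS and penicillin/streptomycin at 37 °C under 5% CO2.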

HCC78 [15] = experiment: Induction of apoptosis in human HCC78 cells assessed as necrotic cells level at 5 nM incubated fro 48 hrs by Annexin-V FITC and propidium iodide staining based flow cytometry (reference value: 0.06%); format: functional
[16] = biological target: T1, Proto-oncogene tyrosine-protein kinase ROS; experiment: Inhibition of ROS1 phosphorylation in human HCC78 cells incubated for 48 hrs by Western blot method; format: cell-based
Procedure, shortened: (§1)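 HCC78 cells plated overnight in 6-well plates, treated for 48 h, then lysed in RIPA buffer with protease/phosphatase inhibitors. Equal protein loaded for SDS-PAGE and transferred to nitrocellulose. Blocked in 5% milk/TBST, probed overnight at 4 °C for p-ROS1, ROS1, p-STAT3, STAT3, p-AKT, AKT, p-ERK, ERK and GAPDH, and detected with fluorescent secondary antibodies on an infrared scanner.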

HCC78 [17] = experiment: Induction of apoptosis in human HCC78 cells assessed as late apoptotic cells level at 20 nM incubated fro 48 hrs by Annexin-V FITC and propidium iodide staining based flow cytometry (reference value: 13.8%); format: functional
[18] = biological target: T1, Proto-oncogene tyrosine-protein kinase ROS; experiment: Inhibition of ROS1 in human HCC78 cells assessed as reduction in STAT3 phosphorylation incubated for 48 hrs by Western blot method; format: cell-based
Procedure, shortened: as §1

[19] = biological target: T1, Proto-oncogene tyrosine-protein kinase ROS; experiment: Inhibition of ROS1 in human HCC78 cells assessed as reduction in AKT phosphorylation incubated for 48 hrs by Western blot method; format: cell-based
Procedure, shortened: as §1

[20] = biological target: T1, Proto-oncogene tyrosine-protein kinase ROS; experiment: Inhibition of ROS1 in human HCC78 cells assessed as reduction in ERK phosphorylation incubated for 48 hrs by Western blot method; format: cell-based
Procedure, shortened: as §1

[21] = biological target: T1, Proto-oncogene tyrosine-protein kinase ROS; experiment: Inhibition of ROS1 (unknown origin) using poly (Glu,Tyr)4:1 substrate and ATP incubated for 60 mins by ELISA
Procedure, shortened: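 Purified recombinant ROS1 on poly(Glu,Tyr)4:1-coated wells (20 μg/ml coating). Reaction run in HEPES pH 7.4 buffer with MgCl2, MnCl2, Na3VO4 and DTT, with 10 μmol/l ATP solution and compound in 1% DMSO, 60 min at 37 °C. Phosphotyrosine detected by PY99 antibody, then HRP anti-mouse IgG and o-phenylenediamine, read at A490. Inhibition calculated as % of DMSO control. IC50 derived from curves in two experiments.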

HCC78 [22] = experiment: Induction of apoptosis in human HCC78 cells assessed as early apoptotic cells level at 20 nM incubated fro 48 hrs by Annexin-V FITC and propidium iodide staining based flow cytometry (reference value: 6.33%); format: functional
HCC78 [23] = experiment: Induction of apoptosis in human HCC78 cells incubated fro 48 hrs by Annexin-V FITC and propidium iodide staining based flow cytometry; format: functional, cell-based
HCC78 [24] = experiment: Induction of apoptosis in human HCC78 cells assessed as viable cells level at 10 nM incubated fro 48 hrs by Annexin-V FITC and propidium iodide staining based flow cytometry (reference value: 80.8%); format: functional
HCC78 [25] = experiment: Induction of apoptosis in human HCC78 cells assessed as early apoptotic cells level at 10 nM incubated fro 48 hrs by Annexin-V FITC and propidium iodide staining based flow cytometry (reference value: 6.33%); format: functional
HCC78 [26] = experiment: Induction of apoptosis in human HCC78 cells assessed as viable cells level at 20 nM incubated fro 48 hrs by Annexin-V FITC and propidium iodide staining based flow cytometry (reference value: 80.8%); format: functional
HCC78 [27] = experiment: Induction of apoptosis in human HCC78 cells assessed as late apoptotic cells level at 5 nM incubated fro 48 hrs by Annexin-V FITC and propidium iodide staining based flow cytometry (reference value: 13.8%); format: functional

T1 sequence (P08922 whole entry): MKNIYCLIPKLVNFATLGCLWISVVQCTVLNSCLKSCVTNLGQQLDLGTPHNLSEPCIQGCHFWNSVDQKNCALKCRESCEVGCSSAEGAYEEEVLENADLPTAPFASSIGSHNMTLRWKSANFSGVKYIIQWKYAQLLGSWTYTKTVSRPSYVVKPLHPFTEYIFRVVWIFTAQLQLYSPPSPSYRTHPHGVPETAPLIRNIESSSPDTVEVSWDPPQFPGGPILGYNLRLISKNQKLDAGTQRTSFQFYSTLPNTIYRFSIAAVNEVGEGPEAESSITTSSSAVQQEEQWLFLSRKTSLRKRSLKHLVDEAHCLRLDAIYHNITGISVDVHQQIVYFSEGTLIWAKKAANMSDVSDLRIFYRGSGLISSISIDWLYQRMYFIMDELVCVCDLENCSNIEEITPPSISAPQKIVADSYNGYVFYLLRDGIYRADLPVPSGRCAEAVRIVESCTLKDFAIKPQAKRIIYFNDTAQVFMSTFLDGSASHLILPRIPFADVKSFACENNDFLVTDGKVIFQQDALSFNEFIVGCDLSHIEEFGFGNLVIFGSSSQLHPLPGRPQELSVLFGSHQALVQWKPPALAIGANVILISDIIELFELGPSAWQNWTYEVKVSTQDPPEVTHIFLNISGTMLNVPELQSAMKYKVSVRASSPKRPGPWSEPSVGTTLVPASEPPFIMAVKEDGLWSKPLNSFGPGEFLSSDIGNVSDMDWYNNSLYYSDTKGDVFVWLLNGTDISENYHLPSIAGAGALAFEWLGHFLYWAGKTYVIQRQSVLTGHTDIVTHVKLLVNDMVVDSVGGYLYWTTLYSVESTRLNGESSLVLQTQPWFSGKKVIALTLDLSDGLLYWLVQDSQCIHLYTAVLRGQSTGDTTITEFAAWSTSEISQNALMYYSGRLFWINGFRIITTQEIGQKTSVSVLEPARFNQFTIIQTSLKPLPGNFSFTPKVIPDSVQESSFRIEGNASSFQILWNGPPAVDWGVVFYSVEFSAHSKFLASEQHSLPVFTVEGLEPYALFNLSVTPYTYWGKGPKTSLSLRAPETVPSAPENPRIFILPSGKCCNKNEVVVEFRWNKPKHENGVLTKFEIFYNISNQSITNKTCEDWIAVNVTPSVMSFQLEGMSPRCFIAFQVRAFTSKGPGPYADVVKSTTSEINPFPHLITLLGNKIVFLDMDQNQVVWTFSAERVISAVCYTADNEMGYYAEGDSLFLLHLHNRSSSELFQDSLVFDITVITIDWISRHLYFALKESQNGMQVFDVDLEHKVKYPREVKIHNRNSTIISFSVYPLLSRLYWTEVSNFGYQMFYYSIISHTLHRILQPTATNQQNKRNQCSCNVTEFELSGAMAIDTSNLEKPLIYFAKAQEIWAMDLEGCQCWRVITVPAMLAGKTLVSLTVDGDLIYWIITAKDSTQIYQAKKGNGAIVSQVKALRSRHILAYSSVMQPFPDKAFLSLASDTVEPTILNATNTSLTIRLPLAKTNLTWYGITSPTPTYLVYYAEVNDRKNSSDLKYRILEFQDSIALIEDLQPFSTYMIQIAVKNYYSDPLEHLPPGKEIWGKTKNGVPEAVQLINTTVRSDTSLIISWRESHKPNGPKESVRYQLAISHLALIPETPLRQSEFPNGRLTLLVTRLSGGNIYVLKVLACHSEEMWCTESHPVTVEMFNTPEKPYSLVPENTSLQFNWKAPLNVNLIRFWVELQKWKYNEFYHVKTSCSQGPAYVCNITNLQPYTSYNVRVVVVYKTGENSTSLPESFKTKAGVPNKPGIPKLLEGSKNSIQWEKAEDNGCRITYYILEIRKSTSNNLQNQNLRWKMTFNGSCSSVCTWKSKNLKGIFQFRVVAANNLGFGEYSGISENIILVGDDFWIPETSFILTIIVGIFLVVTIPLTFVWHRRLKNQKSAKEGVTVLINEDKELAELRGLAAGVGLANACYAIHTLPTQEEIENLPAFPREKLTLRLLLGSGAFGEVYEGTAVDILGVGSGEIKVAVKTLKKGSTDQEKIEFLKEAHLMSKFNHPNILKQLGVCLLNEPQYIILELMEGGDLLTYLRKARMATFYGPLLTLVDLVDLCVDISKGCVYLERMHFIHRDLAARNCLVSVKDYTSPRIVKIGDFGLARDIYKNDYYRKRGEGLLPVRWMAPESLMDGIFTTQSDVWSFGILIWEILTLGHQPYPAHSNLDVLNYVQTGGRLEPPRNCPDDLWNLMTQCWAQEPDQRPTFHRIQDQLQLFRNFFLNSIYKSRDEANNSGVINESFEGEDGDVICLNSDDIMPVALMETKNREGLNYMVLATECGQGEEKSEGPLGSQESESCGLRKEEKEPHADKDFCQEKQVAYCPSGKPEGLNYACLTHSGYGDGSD

inhibition [1]: Active
inhibition [2]: Active
inhibition [5]: Active
inhibition [7]: Active
Structure (SMILES): C[C@@H](Oc1cc(-c2cnn(C3CCNCC3)c2)cnc1N)c1c(Cl)ccc(F)c1Cl [CRIZOTINIB]
Activity (HCC78 [3]): 45.9%
Activity (HCC78 [4]): 0.662%
Activity (HCC78 [6]): 27.2%
Activity (HCC78 [8]): 27.3%

Structure (SMILES): O=C1c2c(O)ccc(O)c2C(=O)c2c(NCCNCCO)ccc(NCCNCCO)c21 [MITOXANTRONE]
Activity (HCC78 [9]): 16.4%
Activity (HCC78 [10]): 0.048%
Activity (HCC78 [11]): 66.6%
Activity (HCC78 [12]): 18.7%
IC50 (CCD 19Lu): > 160 nM
Activity (HCC78 [13]): 0.076%
IC50 (HCC78 [14]): 13.8 nM
Activity (HCC78 [15]): 0.089%
inhibition [16]: Dose-dependent effect
Activity (HCC78 [17]): 17.2%
inhibition [18]: Dose-dependent effect
inhibition [19]: Dose-dependent effect
inhibition [20]: Dose-dependent effect
IC50 [21]: 3000 nM
Activity (HCC78 [22]): 19.7%
Activity (HCC78 [23]): Dose-dependent effect
Activity (HCC78 [24]): 66.7%
Activity (HCC78 [25]): 18.6%
Activity (HCC78 [26]): 63.8%
Activity (HCC78 [27]): 16.9%

From ChEMBL document CHEMBL4138072, “Identification of mitoxantrone as a new inhibitor of ROS1 fusion protein in non-small cell lung cancer cells” (Medchemcomm, 2017)
